Assay results collected from several papers.
Each line is one published result; the experiments were not run side by side.
Target: Ephrin type-A receptor 6 (EPHA6, Homo sapiens, UniProt Q9UF33)
One construct used (Q9UF33 23-1036): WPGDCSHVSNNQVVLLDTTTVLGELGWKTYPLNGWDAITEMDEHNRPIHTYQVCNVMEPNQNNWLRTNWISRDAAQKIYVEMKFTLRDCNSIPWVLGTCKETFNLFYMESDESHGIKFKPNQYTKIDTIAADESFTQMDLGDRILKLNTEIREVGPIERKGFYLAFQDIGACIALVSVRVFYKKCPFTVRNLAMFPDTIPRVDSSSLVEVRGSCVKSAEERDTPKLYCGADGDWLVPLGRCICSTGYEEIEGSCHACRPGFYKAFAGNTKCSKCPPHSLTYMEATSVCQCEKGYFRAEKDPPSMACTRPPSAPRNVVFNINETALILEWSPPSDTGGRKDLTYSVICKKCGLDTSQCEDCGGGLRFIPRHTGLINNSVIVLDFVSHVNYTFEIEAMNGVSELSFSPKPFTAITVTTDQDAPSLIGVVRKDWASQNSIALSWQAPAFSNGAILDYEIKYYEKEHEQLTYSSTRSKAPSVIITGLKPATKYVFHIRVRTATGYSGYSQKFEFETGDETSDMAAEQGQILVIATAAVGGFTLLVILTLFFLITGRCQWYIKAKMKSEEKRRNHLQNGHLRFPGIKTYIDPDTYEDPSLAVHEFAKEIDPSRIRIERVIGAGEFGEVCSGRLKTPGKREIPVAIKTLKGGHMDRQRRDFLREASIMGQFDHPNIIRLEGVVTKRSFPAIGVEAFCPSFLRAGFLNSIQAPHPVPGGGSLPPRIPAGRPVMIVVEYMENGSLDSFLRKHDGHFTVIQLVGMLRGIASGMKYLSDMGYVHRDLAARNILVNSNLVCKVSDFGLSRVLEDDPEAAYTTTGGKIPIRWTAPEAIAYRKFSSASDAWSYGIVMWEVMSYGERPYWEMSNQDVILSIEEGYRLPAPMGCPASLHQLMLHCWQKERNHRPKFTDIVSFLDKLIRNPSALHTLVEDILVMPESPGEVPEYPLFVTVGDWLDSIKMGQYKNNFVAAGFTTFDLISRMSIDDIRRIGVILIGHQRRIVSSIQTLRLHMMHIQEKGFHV

SMILES | test | setting | remaining binding
CO[C@@H](C)c1c(Nc2ccc([C@H](N(C)C(=O)C3CCS(=O)(=O)CC3)C(F)(F)F)cc2)cnc2cc(Cl)nn12 | cell-free assay, competition with immobilised ligand | 1 µM | 100%
O=C(c1ccc(Nc2ncc(Cl)c(-c3cc4ccccc4s3)n2)cc1)N1CCC(N2CCCC2)CC1 | binding, competition with immobilised ligand | 1 µM | 69%
C[C@@H](c1ccc(-n2cnc3c(N)ncnc32)cc1)N1CCc2nn(C)c(Cc3ccccc3)c2C1=O | binding, competition with immobilised ligand | 0.1 µM | 100%
COc1ncc2cc3ccccc3nc2c1C#N | cell-free assay, competition with immobilised ligand | 5 µM | 98%
COc1cc(-c2cn(C3CCc4c(F)cccc4N(CC(F)(F)F)C3=O)nn2)ccc1-n1cnc(C)c1 (stereo not drawn) | cell-free assay, competition with immobilised ligand | 1 µM | 100%
Nc1ncc2c(n1)-c1c([nH]c3ccc(C#CC4CC4)cc13)CCCC2 | binding, competition with immobilised ligand | 1 µM | 100%
CN(C)c1ncc(F)c(-c2cnn3ncccc23)n1 | binding | 1 µM | 82%
O=C(NCCCN1CCOCC1)c1ccc(Nc2ncc(Cl)c(-c3ccc(Cl)s3)n2)cc1 | binding, competition with immobilised ligand | 1 µM | 63%
Cn1nc(C(=O)NCc2ccc(C(=O)O)cc2)cc1-c1ccc2[nH]ccc2c1 | cell-free assay, competition with immobilised ligand | 0.1 µM | 100%
C=CC(=O)N1CCC(C(=O)NCC(=O)N2CCN(c3nc(-c4cnc(N)nc4C(F)F)nc(N4CCOCC4)n3)CC2)CC1 | binding, competition with immobilised ligand | 1 µM | 100%
COc1cnc(Nc2cccc(S(N)(=O)=O)c2)nc1N1CCN(c2ccccc2)CC1 | binding, competition with immobilised ligand | 1 µM | 100%
C[C@@H]1CCN(c2nccc(-c3cnn4ncccc34)n2)C1 | binding | 1 µM | 100%
O=C(c1ccc(Nc2nccc(-c3cc4ccccc4s3)n2)cc1)N1CCC(N2CCCC2)CC1 | binding, competition with immobilised ligand | 1 µM | 99%
c1cnn2ncc(-c3ccnc(N4CCC45COC5)n3)c2c1 | binding | 1 µM | 95%
CNCc1ccccc1-c1csc([C@H](C)Nc2nc(C)nc3cc(OC)c(OC)cc23)c1 | cell-free assay, competition with immobilised ligand | 1 µM | 100%
COc1ccnn2ncc(-c3ccnc(N(C)C)n3)c12 | binding | 1 µM | 67%
CNC(=O)Nc1ccc2c(c1)[C@@]1(CC2)OC(=O)N(CC(=O)N(Cc2ccc(F)cc2)[C@@H](C)C(F)(F)F)C1=O | cell-free assay, competition with immobilised ligand | 1 µM | 91%
CC1CCCN1c1nccc(-c2cnn3ncccc23)n1 (stereo not drawn) | binding | 1 µM | 94%
O=C(Nc1c[nH]nc1C(=O)NC1CCNCC1)c1cc(F)cc(F)c1 | binding, competition with immobilised ligand | 1 µM | 100%
CN(C)c1nccc(-c2cnc3ncccn23)n1 | binding | 1 µM | 98%
O=C(N[C@H]1CCCCC/C=C\C2C[C@@]2(C(=O)O)NC(=O)[C@@H]2C[C@@H](Oc3ccncc3)CN2C1=O)OC1CCCC1 (stereo partly drawn) | cell-free assay, competition with immobilised ligand | 1 µM | 100%
